{
  "source": "paper PMC3016090",
  "about": "(ChemMedChem, 2009)",
  "key": {"[1]": {"biological_target": "T1, FAAH (Mus musculus, UniProt O08914)", "T1 sequence (O08914 1-579)": "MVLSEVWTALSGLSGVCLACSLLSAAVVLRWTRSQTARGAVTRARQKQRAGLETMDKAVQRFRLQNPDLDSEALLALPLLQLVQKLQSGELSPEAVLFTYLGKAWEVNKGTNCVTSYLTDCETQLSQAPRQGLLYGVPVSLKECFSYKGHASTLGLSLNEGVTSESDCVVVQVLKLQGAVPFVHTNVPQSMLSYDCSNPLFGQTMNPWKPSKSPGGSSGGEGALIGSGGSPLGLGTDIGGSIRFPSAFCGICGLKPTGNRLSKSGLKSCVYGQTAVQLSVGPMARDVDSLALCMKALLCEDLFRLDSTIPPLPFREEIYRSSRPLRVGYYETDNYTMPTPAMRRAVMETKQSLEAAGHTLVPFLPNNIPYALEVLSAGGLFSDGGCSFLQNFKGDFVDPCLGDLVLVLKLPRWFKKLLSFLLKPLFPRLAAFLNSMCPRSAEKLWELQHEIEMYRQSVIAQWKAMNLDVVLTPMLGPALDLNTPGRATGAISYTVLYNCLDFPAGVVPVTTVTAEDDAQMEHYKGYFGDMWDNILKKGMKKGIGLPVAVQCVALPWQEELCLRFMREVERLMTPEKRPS", "assay": "Brain FAAH activity measured ex vivo after i.p. administration in mice", "settings": "for ED50: mouse, ip, read-out: ID50; for ID50 / Percent FAAH activity remaining at 1 mg-kg^−1 / inhibition of brain FAAH activity in vivo: mice; for ID50 / inhibition of brain FAAH activity in vivo: i.p.; for ID50: brain FAAH activity ex vivo; for Percent FAAH activity remaining at 1 mg-kg^−1: 1 mg-kg^−1 i.p., brain FAAH ex vivo, printed in ID50 column; for inhibition of brain FAAH activity in vivo: doses up to 1 mg-kg^−1", "in_short": "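Mice received a single i.p. injection. Brains were frozen in liquid N2, thawed, homogenized in 10 vol ice-cold 50 mM Tris pH 7.5 with 0.32 M sucrose, and spun at 1000 x g for 10 min at 4 °C. Homogenate (50 μg protein) was incubated for 30 min at 37 °C in 50 mM Tris pH 7.5 with 0.05% fatty acid-free BSA and 10 μM anandamide plus [3H]-anandamide. Reactions were stopped with chloroform/methanol (1:1), and aqueous-layer radioactivity was scintillation counted.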"}, "[2]": {"test_system": "liver carboxylesterases", "type": "biochemical", "settings": "rat liver microsomes, 30, 100 and 300 nM", "in_short": "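Commercial rat liver microsomes (2.5 μg) were preincubated with test compound for 30 min at room temperature. p-Nitrophenylacetate was then added (1 mM final). After 20 min, p-nitrophenol formation was read as absorbance at 405 nm.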"}, "[3]": {"assay": "Stability in phosphate buffered saline at pH 7.4", "type": "physicochemical", "settings": "PBS pH 7.4, 37 °C; for pH 7.4 (%), percent remaining after 24 h incubation: 1 μM compound", "in_short": "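Test compound at 1 μM final (1% DMSO) in 10 mM PBS, pH 7.4, at 37 °C. Aliquots were taken at intervals and quantified by LC against calibration curves built in spiked PBS. Reported as percent remaining after 24 h.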"}, "[4]": {"biological_target": "T2, FAAH (Rattus norvegicus, UniProt P97612)", "T2 sequence (P97612 1-579)": "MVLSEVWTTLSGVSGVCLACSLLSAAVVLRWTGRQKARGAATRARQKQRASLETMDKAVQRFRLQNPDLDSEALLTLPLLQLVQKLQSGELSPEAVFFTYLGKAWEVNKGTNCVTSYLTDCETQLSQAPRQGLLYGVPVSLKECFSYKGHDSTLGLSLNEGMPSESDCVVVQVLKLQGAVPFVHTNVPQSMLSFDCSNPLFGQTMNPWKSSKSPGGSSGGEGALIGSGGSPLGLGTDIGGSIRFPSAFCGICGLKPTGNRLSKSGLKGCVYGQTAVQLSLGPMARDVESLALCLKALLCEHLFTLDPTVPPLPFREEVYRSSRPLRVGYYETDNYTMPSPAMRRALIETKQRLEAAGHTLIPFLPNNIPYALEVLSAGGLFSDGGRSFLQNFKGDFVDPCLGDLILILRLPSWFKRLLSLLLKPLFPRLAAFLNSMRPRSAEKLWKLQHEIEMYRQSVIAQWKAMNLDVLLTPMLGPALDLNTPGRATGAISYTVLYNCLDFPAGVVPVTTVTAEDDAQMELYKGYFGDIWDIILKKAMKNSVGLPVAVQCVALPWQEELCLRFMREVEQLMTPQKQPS", "assay": "FAAH activity in vitro, rat brain membranes, [3H]-anandamide hydrolysis", "type": "biochemical"}, "[5]": {"assay": "Brain tissue and serum drug levels in mice by LC/MS", "type": "in vivo, mouse", "settings": "1 mg-kg^−1 i.p.; for AUC in the brain: 2 h time-course, n = 3; for Cmax in brain tissue: single administration, n = 3 per timepoint"}, "[6]": {"assay": "Stability in rat plasma", "type": "in vitro ADME", "settings": "for half-life at 1 μM: rat, pooled rat plasma diluted to 80% (vol/vol) with PBS, pH 7.4; for Rat Plasma t1/2: 80% rat plasma in PBS pH 7.4, 37 °C", "in_short": "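Heparinized rat blood from cardiac puncture gave plasma (1,900 x g), pooled and diluted to 80% v/v with 100 mM PBS, pH 7.4. Test compound was added from a 100 μM DMSO stock and incubated at 37 °C with shaking. Timed samples were quenched in ice-cold acetonitrile, spun, and analysed by reversed-phase HPLC-UV against plasma calibration curves. Apparent t1/2 came from log-concentration-versus-time regression.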"}, "[7]": {"settings": "rat brain membranes, 10 μM anandamide, no pre-incubation"}},
  "note": "Where two headings read alike, the source gives them in different places. Marks after values point to notes of the source that are not given here.",
  "data": [
    {"compound": "Nc1ccc(OC(=O)NC2CCCCC2)cc1-c1ccccc1", "note": "[Compound 1h, Cyclohexylcarbamic acid 6-aminobiphenyl-3-yl ester]", "values": [
      {"measurement": "ED50", "setting": "[1]", "result": 0.18, "unit": "mg/kg"},
      {"measurement": "effect on liver carboxylesterase activities compared to URB597", "setting": "[2]", "result": "reduced effects on liver carboxylesterase activities"},
      {"measurement": "pH 7.4 (%), percent remaining after 24 h incubation", "setting": "[3]", "result": "89.0 ± 0.5", "unit": "%"},
      {"measurement": "IC50", "setting": "[4]", "result": "27.2 ± 4.8", "unit": "nM"}
    ]},
    {"compound": "NC(=O)c1cccc(-c2cccc(OC(=O)NC3CCCCC3)c2)c1", "note": "[Compound 1d]", "values": [
      {"measurement": "AUC in the brain", "setting": "[5]", "result": "6036 ± 899", "unit": "arbitrary units"},
      {"measurement": "Cmax in brain tissue", "setting": "[5]", "result": "226 ± 29", "unit": "pmol/g"},
      {"measurement": "half-life at 1 μM", "setting": "[6]", "result": "33 ± 0.5", "unit": "min"},
      {"measurement": "ED50", "setting": "[1]", "result": 0.22, "unit": "mg/kg"},
      {"measurement": "pH 7.4 (%), percent remaining after 24 h incubation", "setting": "[3]", "result": "40.2 ± 0.6", "unit": "%"}
    ]},
    {"compound": "O=C(NC1CCCCC1)Oc1ccc([N+](=O)[O-])c(-c2ccccc2)c1", "note": "[Compound 1i, Cyclohexylcarbamic acid 6-nitrobiphenyl-3-yl ester]", "values": [
      {"measurement": "pH 7.4, value expressed as t1/2", "setting": "[3]", "result": "1.7 ± 0.1 ^[c] min"},
      {"measurement": "IC50", "setting": "[4]", "result": "> 30000", "unit": "nM"}
    ]},
    {"compound": "O=C(NC1CCCCC1)Oc1cccc(-c2ccccc2)c1", "note": "[Compound 1a]", "values": [
      {"measurement": "AUC in the brain", "setting": "[5]", "result": "2589 ± 423", "unit": "arbitrary units"},
      {"measurement": "Cmax in brain tissue", "setting": "[5]", "result": "74 ± 3", "unit": "pmol/g"},
      {"measurement": "Rat Plasma t1/2", "setting": "[6]", "result": "42.7 ± 3.7", "unit": "min"},
      {"measurement": "ID50", "setting": "[1]", "result": 0.81, "unit": "mg/kg"},
      {"measurement": "pH 7.4 (%), percent remaining after 24 h incubation", "setting": "[3]", "result": "41.1 ± 1.1", "unit": "%"},
      {"measurement": "IC50", "setting": "[4]; [7]", "result": "25.6 ± 2", "unit": "nM"}
    ]},
    {"compound": "O=C(NCCCCCCCCc1ccccc1)Oc1cccc(-c2ccccc2)c1", "note": "[Compound 1c]", "values": [
      {"measurement": "Rat Plasma t1/2", "setting": "[6]", "result": "7.0 ± 0.1", "unit": "min"},
      {"measurement": "Percent FAAH activity remaining at 1 mg-kg^−1", "setting": "[1]", "result": "105% ^[b]"},
      {"measurement": "inhibition of brain FAAH activity in vivo", "setting": "[1]", "result": "completely inactive in vivo"},
      {"measurement": "pH 7.4 (%), percent remaining after 24 h incubation", "setting": "[3]", "result": "65.9 ± 3.1", "unit": "%"},
      {"measurement": "IC50", "setting": "[4]; [7]", "result": "5.4 ± 0.5", "unit": "nM"},
      {"measurement": "in vitro FAAH potency relative to parent URB524 (times more potent)", "setting": "[4]; ratio of IC50 versus URB524", "result": "approximately 5 fold"}
    ]},
    {"compound": "O=C(NCCCCc1ccccc1)Oc1cccc(-c2ccccc2)c1", "note": "[Compound 1b]", "values": [
      {"measurement": "Rat Plasma t1/2", "setting": "[6]", "result": "6.6 ± 0.7", "unit": "min"},
      {"measurement": "plasma t1/2, fold shorter than URB524", "setting": "[6]; rat plasma, versus URB524", "result": "approximately 6 fold"},
      {"measurement": "ID50", "setting": "[1]", "result": 0.96, "unit": "mg/kg"},
      {"measurement": "pH 7.4 (%), percent remaining after 24 h incubation", "setting": "[3]", "result": "35.9 ± 2.7", "unit": "%"},
      {"measurement": "IC50", "setting": "[4]; [7]", "result": "9.4 ± 2.8", "unit": "nM"}
    ]},
    {"compound": "NC(=O)c1cccc(-c2cccc(OC(=O)NCCCCCCCCc3ccccc3)c2)c1", "note": "[Compound 1f, 8-Phenyloctylcarbamic acid 3′-carbamoylbiphenyl-3-yl ester]", "values": [
      {"measurement": "drug levels in serum and brain after administration", "setting": "[5]", "result": "little or no increase in drug levels in serum and brain"},
      {"measurement": "half-life at 1 μM", "setting": "[6]", "result": "4 ± 0.1", "unit": "min"},
      {"measurement": "Percent FAAH activity remaining at 1 mg-kg^−1", "setting": "[1]", "result": 65, "unit": "%^b"},
      {"measurement": "inhibition of brain FAAH activity in vivo", "setting": "[1]", "result": "little or no"},
      {"measurement": "pH 7.4 (%), percent remaining after 24 h incubation", "setting": "[3]", "result": "42.8 ± 1.4", "unit": "%"},
      {"measurement": "IC50", "setting": "[4]", "result": "0.26 ± 0.02", "unit": "nM"}
    ]}
  ]
}
